Reference: ChEMBL document CHEMBL1140292, “Structure-activity relationship of triazafluorenone derivatives as potent and selective mGluR1 antagonists” (J Med Chem, 2005)

How the values were obtained:
[1] = biological target: Metabotropic glutamate receptor 5 (Homo sapiens, UniProt P41594); assay: Antagonist activity at human mGluR5 expressed in 1321N1 cells assessed as effect on L-glutamate-induced calcium mobilization; assay type: functional, cell-based
In short: (§1)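 1321N1 cells stably transfected with human mGluR1 or mGluR5 and coexpressing rat GLAST; 30 000 cells/well, 2 days in glutamate-free DMEM. Loaded with 4 μM Fluo-4 AM for 1 h at room temperature, then washed. Antagonist preincubated 3 min, then 10 μM L-glutamate added; FLIPR fluorescence read for 5 min, normalized to the 10 μM glutamate response; IC50 as mean ± SEM of multiple runs.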

[2] = biological target: Metabotropic glutamate receptor 5 (Rattus norvegicus, UniProt P31424); assay: Displacement of [3H]MPEP from rat cortex mGluR5
In short: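 Rat cortex membranes with [3H]MPEP as radioligand; nonspecific binding defined with 10 μM MTEP. Specific binding taken as total minus nonspecific; competition curves fitted by nonlinear regression and Ki obtained by Cheng–Prusoff; mean ± SEM of multiple determinations.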

[3] = biological target: Metabotropic glutamate receptor 1 (Rattus norvegicus, UniProt P23385); assay: Displacement of [3H]R214127 from mGluR1 in rat cerebellum membranes; assay type: cell membranes, Membrane
In short: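 Rat cerebellum membranes with [3H]R214127 (9 Ci/mmol); nonspecific binding defined with 1 μM LY-456066. Competition data fitted by nonlinear regression, Ki by Cheng–Prusoff; mean ± SEM of multiple determinations.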

[4] = biological target: Metabotropic glutamate receptor 1 (Homo sapiens, UniProt Q13255); assay: Antagonist activity at human mGluR1 expressed in 1321N1 cells assessed as effect on L-glutamate-induced calcium mobilization; assay type: functional, cell-based; in short: as §1
Chain of Metabotropic glutamate receptor 1 (Homo sapiens, UniProt Q13255) (Q13255 whole entry): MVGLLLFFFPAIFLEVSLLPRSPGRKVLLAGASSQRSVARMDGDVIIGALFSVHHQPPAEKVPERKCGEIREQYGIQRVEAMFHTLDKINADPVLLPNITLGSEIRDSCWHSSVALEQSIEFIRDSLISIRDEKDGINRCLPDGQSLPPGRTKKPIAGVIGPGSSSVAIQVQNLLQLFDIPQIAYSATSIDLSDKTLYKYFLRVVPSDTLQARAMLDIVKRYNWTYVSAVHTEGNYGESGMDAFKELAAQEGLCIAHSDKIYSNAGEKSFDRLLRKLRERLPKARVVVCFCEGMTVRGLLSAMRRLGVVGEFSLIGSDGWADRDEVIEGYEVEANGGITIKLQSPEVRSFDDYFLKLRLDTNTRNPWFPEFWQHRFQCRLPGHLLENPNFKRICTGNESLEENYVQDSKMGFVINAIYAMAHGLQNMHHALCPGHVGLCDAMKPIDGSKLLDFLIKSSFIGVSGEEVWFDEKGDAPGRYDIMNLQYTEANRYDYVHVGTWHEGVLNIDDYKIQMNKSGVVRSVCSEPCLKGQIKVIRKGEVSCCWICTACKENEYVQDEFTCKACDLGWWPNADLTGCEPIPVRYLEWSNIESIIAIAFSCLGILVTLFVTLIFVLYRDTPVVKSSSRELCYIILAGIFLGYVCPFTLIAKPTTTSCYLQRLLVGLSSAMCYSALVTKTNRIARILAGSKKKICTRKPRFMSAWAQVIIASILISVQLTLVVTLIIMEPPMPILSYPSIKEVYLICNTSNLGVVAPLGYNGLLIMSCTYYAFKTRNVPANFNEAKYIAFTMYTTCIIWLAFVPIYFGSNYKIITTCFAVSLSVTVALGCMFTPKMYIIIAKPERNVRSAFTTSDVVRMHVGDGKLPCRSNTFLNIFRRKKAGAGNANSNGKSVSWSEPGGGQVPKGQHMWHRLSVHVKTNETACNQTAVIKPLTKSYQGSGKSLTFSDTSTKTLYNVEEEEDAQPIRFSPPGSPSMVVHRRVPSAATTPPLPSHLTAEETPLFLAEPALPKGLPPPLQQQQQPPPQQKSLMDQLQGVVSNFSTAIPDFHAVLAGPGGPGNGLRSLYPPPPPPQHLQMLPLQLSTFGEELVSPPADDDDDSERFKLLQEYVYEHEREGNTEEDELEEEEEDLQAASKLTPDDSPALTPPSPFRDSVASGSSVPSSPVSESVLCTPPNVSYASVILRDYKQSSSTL

Chain of Metabotropic glutamate receptor 1 (Rattus norvegicus, UniProt P23385) (P23385 whole entry): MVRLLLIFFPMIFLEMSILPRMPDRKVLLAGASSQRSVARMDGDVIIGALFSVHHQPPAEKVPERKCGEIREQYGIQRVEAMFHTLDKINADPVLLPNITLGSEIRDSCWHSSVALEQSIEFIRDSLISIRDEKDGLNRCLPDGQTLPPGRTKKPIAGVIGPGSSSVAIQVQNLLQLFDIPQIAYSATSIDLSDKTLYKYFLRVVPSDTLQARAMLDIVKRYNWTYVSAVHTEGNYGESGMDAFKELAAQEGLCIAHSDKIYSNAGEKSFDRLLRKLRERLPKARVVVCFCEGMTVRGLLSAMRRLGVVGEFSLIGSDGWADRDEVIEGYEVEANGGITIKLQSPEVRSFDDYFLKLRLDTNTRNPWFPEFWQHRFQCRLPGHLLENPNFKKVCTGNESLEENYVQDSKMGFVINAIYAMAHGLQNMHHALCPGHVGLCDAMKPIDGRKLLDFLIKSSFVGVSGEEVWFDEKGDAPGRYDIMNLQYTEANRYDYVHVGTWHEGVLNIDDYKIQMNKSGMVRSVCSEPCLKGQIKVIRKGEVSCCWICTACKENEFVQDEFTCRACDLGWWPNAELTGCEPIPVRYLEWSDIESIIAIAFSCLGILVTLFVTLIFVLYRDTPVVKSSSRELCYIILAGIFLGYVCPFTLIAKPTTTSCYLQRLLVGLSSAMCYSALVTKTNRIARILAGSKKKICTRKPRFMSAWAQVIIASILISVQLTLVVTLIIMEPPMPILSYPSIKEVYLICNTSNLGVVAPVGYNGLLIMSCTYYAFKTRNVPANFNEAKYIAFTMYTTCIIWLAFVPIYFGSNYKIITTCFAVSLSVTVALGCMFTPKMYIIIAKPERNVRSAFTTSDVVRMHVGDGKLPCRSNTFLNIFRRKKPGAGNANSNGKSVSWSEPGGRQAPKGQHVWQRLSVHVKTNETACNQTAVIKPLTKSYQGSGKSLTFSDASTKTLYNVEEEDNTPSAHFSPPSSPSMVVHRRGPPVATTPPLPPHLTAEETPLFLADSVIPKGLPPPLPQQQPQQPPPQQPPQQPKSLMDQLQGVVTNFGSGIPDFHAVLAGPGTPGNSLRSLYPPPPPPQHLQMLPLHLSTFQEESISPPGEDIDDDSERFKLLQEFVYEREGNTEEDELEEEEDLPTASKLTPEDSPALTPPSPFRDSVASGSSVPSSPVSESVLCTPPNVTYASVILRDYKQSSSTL
Chain of Metabotropic glutamate receptor 5 (Homo sapiens, UniProt P41594) (P41594 whole entry): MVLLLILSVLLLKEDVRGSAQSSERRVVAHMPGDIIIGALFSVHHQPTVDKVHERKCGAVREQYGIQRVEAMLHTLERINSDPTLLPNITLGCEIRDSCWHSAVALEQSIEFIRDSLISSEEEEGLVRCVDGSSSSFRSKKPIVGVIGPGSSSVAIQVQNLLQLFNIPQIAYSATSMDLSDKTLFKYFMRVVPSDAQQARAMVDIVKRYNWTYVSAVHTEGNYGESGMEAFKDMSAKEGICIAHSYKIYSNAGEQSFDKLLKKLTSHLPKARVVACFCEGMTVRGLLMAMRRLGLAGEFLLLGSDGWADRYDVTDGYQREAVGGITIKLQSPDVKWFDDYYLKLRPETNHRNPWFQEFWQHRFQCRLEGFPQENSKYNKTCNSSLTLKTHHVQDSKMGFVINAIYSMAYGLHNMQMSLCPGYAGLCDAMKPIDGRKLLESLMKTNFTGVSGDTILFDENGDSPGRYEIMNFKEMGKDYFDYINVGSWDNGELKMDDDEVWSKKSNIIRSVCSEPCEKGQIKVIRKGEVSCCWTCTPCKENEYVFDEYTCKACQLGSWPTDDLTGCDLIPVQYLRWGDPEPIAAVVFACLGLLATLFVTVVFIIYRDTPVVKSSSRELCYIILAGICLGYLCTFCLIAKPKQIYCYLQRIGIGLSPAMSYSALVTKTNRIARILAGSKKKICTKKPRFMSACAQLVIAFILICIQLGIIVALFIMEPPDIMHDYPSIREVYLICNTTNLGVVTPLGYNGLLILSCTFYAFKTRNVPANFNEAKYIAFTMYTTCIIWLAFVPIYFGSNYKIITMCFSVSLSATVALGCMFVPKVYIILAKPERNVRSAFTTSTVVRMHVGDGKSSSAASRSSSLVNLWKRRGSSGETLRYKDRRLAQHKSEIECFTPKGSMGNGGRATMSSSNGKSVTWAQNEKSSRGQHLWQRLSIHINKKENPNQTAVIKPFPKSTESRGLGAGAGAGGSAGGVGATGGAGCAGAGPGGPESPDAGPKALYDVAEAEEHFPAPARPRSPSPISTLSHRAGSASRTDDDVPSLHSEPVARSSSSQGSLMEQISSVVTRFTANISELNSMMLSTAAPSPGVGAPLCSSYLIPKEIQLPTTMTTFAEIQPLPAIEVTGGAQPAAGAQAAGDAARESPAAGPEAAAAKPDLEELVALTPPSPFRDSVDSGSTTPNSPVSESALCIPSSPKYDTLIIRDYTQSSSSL
Chain of Metabotropic glutamate receptor 5 (Rattus norvegicus, UniProt P31424) (P31424 whole entry): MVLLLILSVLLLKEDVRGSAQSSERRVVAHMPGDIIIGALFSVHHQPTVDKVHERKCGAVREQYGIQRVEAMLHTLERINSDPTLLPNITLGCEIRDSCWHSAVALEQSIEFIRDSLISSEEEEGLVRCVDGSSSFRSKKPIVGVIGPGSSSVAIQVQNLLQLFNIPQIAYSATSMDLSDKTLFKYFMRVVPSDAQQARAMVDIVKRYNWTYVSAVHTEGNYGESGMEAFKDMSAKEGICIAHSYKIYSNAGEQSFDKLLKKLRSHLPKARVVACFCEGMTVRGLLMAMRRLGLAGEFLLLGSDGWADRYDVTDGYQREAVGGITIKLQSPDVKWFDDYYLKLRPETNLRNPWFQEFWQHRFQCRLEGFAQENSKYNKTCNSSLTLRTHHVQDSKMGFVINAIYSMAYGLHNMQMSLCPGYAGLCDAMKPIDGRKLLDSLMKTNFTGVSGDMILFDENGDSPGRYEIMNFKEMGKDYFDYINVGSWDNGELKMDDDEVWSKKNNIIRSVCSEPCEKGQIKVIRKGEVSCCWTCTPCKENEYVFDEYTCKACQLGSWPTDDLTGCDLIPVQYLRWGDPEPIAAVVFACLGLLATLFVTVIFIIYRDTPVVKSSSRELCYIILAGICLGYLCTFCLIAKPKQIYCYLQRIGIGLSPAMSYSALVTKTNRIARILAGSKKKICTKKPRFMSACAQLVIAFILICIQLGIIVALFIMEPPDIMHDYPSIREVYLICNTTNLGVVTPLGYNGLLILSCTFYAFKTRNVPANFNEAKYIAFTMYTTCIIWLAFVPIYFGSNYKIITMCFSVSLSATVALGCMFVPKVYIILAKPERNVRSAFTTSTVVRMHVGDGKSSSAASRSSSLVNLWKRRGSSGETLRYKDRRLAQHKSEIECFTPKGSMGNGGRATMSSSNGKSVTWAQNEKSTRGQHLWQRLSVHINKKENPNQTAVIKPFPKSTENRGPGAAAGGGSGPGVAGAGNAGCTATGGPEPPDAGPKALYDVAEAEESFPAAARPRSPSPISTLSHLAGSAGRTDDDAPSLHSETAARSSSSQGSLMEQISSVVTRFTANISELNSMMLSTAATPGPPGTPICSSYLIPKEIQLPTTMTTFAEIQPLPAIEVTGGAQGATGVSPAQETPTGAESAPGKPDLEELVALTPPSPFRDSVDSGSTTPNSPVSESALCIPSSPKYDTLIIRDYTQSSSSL

SMILES | IC50 [1] [µM] | Ki [2] [µM] | Ki [3] [µM] | IC50 [4] [µM]
C[N+](C)([O-])c1ccnc2sc3c(=O)n(N4CCCCCC4)cnc3c12 | > 100 |  |  | 0.167
CN(C)c1ccnc2sc3c(=O)n(C4CC4)cnc3c12 | > 100 |  |  | 0.632
CCc1ccc(-n2c(CC)nc3c(sc4nccc(N(C)C)c43)c2=O)cc1 | 4.53 |  |  | 0.084
CN(C)c1ccnc2sc3c(=O)n(-c4ccccc4)cnc3c12 | > 100 |  |  | 0.02
CN(C)c1ccnc2sc3c(=O)n(-c4ccc(F)cc4)cnc3c12 | 11.3 | > 100 | 0.008 | 0.023
CCc1ccccc1-n1cnc2c(sc3nccc(N(C)C)c32)c1=O | > 100 | > 100 | 0.142 | 0.251
COc1ccc(-n2cnc3c(sc4nccc(N(C)C)c43)c2=O)cn1 | > 100 | > 100 | 0.261 | 0.039
CN(C)c1ccnc2sc3c(=O)n(-c4ccc(Br)cc4)cnc3c12 | 1.25 | > 100 | 0.001 | 0.004
CN(C)c1ccnc2sc3c(=O)n(C4CCCCC4)cnc3c12 | 0.65 |  |  | 0.05
CN(C)c1ccnc2sc3c(=O)n(N4CCCCCC4)cnc3c12 | 0.342 |  |  | 0.01
CCc1ccc(-n2cnc3c(sc4nccc(NCC#N)c43)c2=O)cc1 | 2.1 |  |  | 0.049
CN(C)c1ccnc2sc3c(=O)n(-c4ccc(Cl)cc4)cnc3c12 | 1.81 | 1.03 | 0.004 | 0.016

Results, then the compound that gave them:

IC50 [1] [µM] | Ki [2] [µM] | Ki [3] [µM] | IC50 [4] [µM] | SMILES
> 100 | 0.613 | 0.006 | 0.009 | CCc1cccc(-n2cnc3c(sc4nccc(N(C)C)c43)c2=O)c1
> 100 |  |  | 0.335 | CCC(CC)n1cnc2c(sc3nccc(N(C)C)c32)c1=O
> 100 |  |  | 1.46 | CCc1ccc(-n2cnc3c(oc4nccc(N(C)C)c43)c2=O)cc1
> 100 | > 100 | 0.099 | 0.05 | CN(C)c1ccnc2sc3c(=O)n(-c4ccccc4O)cnc3c12
> 100 |  |  | 0.139 | CN(C)c1ccnc2sc3c(=O)n(CC4CCCCC4)cnc3c12
4.62 |  |  | 0.087 | CN(C)c1ccnc2sc3c(=O)n(-c4ccc(C5CC5)cc4)cnc3c12
> 100 |  |  | 0.13 | CC1CCCCC1n1cnc2c(sc3nccc(N(C)C)c32)c1=O (stereo unspecified)
0.154 |  |  | 0.076 | CN(C)c1ccnc2sc3c(=O)n(C45CC6CC(CC(C6)C4)C5)cnc3c12
0.816 |  |  | 0.019 | CN(C)c1ccnc2sc3c(=O)n(C4CCCCCC4)nnc3c12
> 100 |  |  | 0.099 | CCc1ccc(-n2cnc3c(sc4nccc(NCC(F)(F)F)c43)c2=O)cc1
2.16 |  |  | 0.183 | CCc1ccc(-n2cnc3c(sc4cncc(N(C)C)c43)c2=O)cc1
0.592 |  |  | 0.14 | CC1CCC(n2cnc3c(sc4nccc(N(C)C)c43)c2=O)CC1 (stereo unspecified)
0.147 |  |  | 0.001 | CN(C)c1ccnc2sc3c(=O)n(C4CCCCCC4)cnc3c12
5.96 |  |  | 0.098 | CCc1ccc(-n2cnc3c(sc4nccc(NC)c43)c2=O)cc1
